Values joined by “and” are separate entries in the source; they are usually repeats but may differ in a detail not shown here. Equal entries are not always repeated.
Assays:
[1] = test system: Cricetinae gen. sp.; assay: Local activity of untreated flank organ in hamster; Expressed as weight (mg); type: functional
Outline: (§1)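 Male hamsters (100–110 g), castrated 7 days earlier, in groups of four. […] Test compound in 20 μL ethanol was applied daily to the right flank organ, and the contralateral organ received ethanol only. Animals were killed 24 h after the last treatment, and flank organs and prostate were weighed. Results are mean ± SEM.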

[2] = test system: Cricetinae gen. sp.; assay: (§2) Local subcutaneous administration (1 mg); Expressed as weight (mg); type: functional; outline: as §1
[3] = test system: Cricetinae gen. sp.; assay: as §2; type: functional; outline: as §1; remark: listed apart in the source
[4] = test system: Cricetinae gen. sp.; assay: (§3) Local subcutaneous administration (200 ug); Expressed as weight (mg); type: functional; outline: as §1
[5] = test system: Cricetinae gen. sp.; assay: (§4) Tocal subcutaneous administration (1 mg); Expressed as weight (mg); type: functional; outline: as §1
[6] = test system: Cricetinae gen. sp.; assay: (§5) Tocal subcutaneous administration (200 ug); Expressed as weight (mg); type: functional; outline: as §1
[7] = test system: Cricetinae gen. sp.; assay: (§6) Tocal subcutaneous administration (40 ug); Expressed as weight (mg); type: functional; outline: as §1
[8] = test system: Cricetinae gen. sp.; assay: as §4; type: functional; outline: as §1; remark: listed apart in the source
[9] = test system: Cricetinae gen. sp.; assay: as §3; type: functional; outline: as §1; remark: listed apart in the source
[10] = test system: Cricetinae gen. sp.; assay: as §6; type: functional; outline: as §1; remark: listed apart in the source
[11] = test system: Cricetinae gen. sp.; assay: Tocal activity of untreated flank organ in hamster; Expressed as weight (mg); type: functional; outline: as §1
[12] = test system: Cricetinae gen. sp.; assay: as §5; type: functional; outline: as §1; remark: listed apart in the source
[13] = test system: Rattus norvegicus; assay: In vivo percent increase in rat prostate weight on subcutaneous administration of testosterone propionate along with compound at dose 5 mg/day; Expressed as percent inhibition of weight increase, mg; type: functional, Prostate gland
Outline: (§7)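 Immature male rats (70 g), castrated 24 h earlier, in groups of five. […] Controls received vehicle only (sesame oil with 5% benzyl alcohol). Rats were killed 24 h after the last dose, and prostate and seminal vesicles were excised and weighed.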

[14] = test system: Rattus norvegicus; assay: In Vivo inhibition against increase in immature castrated rat seminal vesicles weight on subcutaneous administration of testosterone propionate at dose 5 mg/kg; type: functional
[15] = test system: Rattus norvegicus; assay: In vivo percent increase rat seminal vesicles weight on subcutaneous administration of testosterone propionate along with compound at dose 5 mg/day; Expressed as percent inhibition of weight increase, mg; type: functional; outline: as §7
[16] = test system: Rattus norvegicus; assay: In vivo percent increase in rat prostate weight on subcutaneous administration of testosterone propionate along with compound at dose 1 mg/day; Expressed as percent inhibition of weight increase, mg; type: functional, Prostate gland
[17] = test system: Rattus norvegicus; assay: In vivo percent increase in rat seminal vesicles weight on subcutaneous administration of testosterone propionate along with compound at dose 1 mg/day; Expressed as percent inhibition of weight increase, mg; type: functional
[18] = test system: Cricetinae gen. sp.; assay: (§8) Local subcutaneous administration (125 ug); Expressed as weight (mg); type: functional; outline: as §1
[19] = test system: Cricetinae gen. sp.; assay: as §8; type: functional; outline: as §1; remark: listed apart in the source

For CCC(=O)O[C@H]1CC[C@H]2[C@@H]3CCC4=CC(=O)CC[C@]4(C)[C@H]3CC[C@]12C.CCC1=C2CCC3(C)C(O)CCC3C2CCC1=O, the Weight [1] was 34.8 mg, the Weight [2] was 134 mg and the Weight [3] was 27.8 mg.

Molecule CC1=C2CCC3(C)C(O)CCC3C2CCC1=O.CCC(=O)O[C@H]1CC[C@H]2[C@@H]3CCC4=CC(=O)CC[C@]4(C)[C@H]3CC[C@]12C has a Weight [1] of 37.3 mg, a Weight [2] of 144 mg and a Weight [3] of 36.8 mg.

In the case of CCC(=O)O[C@H]1CC[C@H]2[C@@H]3CCC4=CC(=O)CC[C@]4(C)[C@H]3CC[C@]12C.CCC1=C2CCC3(C)C(OC(C)=O)CCC3C2CCC1=O, the Weight [4] is reported as 22.8 mg, the Weight [1] is reported as 31.7 mg and 33 mg and the Weight [5] is reported as 111 mg. For the same molecule, the Weight [6] was 108 mg, the Weight [7] was 125 mg and the Weight [8] was 24.8 mg. The Weight [2] was 143 mg, the Weight [9] was 145 mg and the Weight [3] was 16.8 mg. For the same molecule, the Weight [10] was 38.9 mg, the Weight [11] was 46.2 mg and 42.9 mg and 46.8 mg and the Weight [12] was 31.1 mg.

Molecule CC1(C)C(=O)CCC2C1CCC1(C)C(O)CCC21.CCC(=O)O[C@H]1CC[C@H]2[C@@H]3CCC4=CC(=O)CC[C@]4(C)[C@H]3CC[C@]12C has a Weight [1] of 36.7 mg, a Weight [2] of 135 mg and a Weight [3] of 28.4 mg.

Work on CCC(=O)O[C@H]1CC[C@H]2[C@@H]3CCC4=CC(=O)CC[C@]4(C)[C@H]3CC[C@]12C.CCC12CCC3=C(C)C(=O)CCC3C1CCC2O yielded a Weight [1] of 35.2 mg, a Weight [2] of 137 mg and a Weight [3] of 31.9 mg.

CC1(C)C(=O)CCC2C1CCC1(C)C(O)CCC21 (stereo unspecified) was tested, and the Inhibition [13] was 49% and the “Inhibition of increase in weight” value [14] was 63%.

In the case of CC1=C2CCC3(C)C(O)CCC3C2CCC1=O (stereo unspecified), the Inhibition [13] is reported as 27% and the “Inhibition of increase in weight” value [14] is reported as 54%.

In the case of CCC1=C2CCC3(C)C(OC(C)=O)CCC3C2CCC1=O (stereo unspecified), the Inhibition [13] is reported as 50% and the Inhibition [15] is reported as 50%.

In the case of CC1=C2C=CC3(C)C(O)CCC3C2CCC1=O (stereo unspecified), the Inhibition [13] is reported as 25% and the “Inhibition of increase in weight” value [14] is reported as 45%.

In the case of CCC12CCC3=C(C)C(=O)CCC3C1CCC2O (stereo unspecified), the Inhibition [13] is reported as 10% and the “Inhibition of increase in weight” value [14] is reported as 50%.

CCC1=C2CCC3(C)C(O)CCC3C2CCC1=O (stereo in doubt; 5c) was tested, and the Inhibition [13] was 59% and the “Inhibition of increase in weight” value [14] was 73%.

For CC(=O)O[C@]1(C(C)=O)CC[C@H]2[C@@H]3C=C(Cl)C4=CC(=O)[C@@H]5C[C@@H]5[C@]4(C)[C@H]3CC[C@@]21C [CYPROTERONE ACETATE], the Inhibition [16] was 90% and the Inhibition [17] was 73%.

With CCC(=O)O[C@H]1CC[C@H]2[C@@H]3CCC4=CC(=O)CC[C@]4(C)[C@H]3CC[C@]12C [TESTOSTERONE PROPIONATE] the Weight [1] was 37.6 mg and 49.4 mg, the Weight [18] was 165 mg and 171 mg and the Weight [19] was 37.6 mg and 48.5 mg.
